# From ChEMBL document CHEMBL1138797, “6-azapyrimidine-2'-deoxy-4'-thionucleosides: antiviral agents against TK+ and TK- HSV and VZV strains” (J Med Chem, 2004)
# What was measured:
# [1] = Minimum cytotoxic concentration that causes microscopically detectable alteration of cell morphology in HEL cell culture; type: cell-based; details: human, HEL cells
# E6SM [2] = assay: Effective concentration required to reduce HSV-1 strain KOS virus plaque formation by 50% in E6SM Cell Culture; type: functional, cell-based; details: Homo sapiens
# How it was run: (§1)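 Confluent E6SM cell cultures in microtiter trays were infected with 20 PFU for a 1 h adsorption period, then washed free of residual virus and incubated with serial compound dilutions (400, 200, 100, ... μg/mL). Plaque formation was read when cytopathicity was complete in virus controls. […] The TK-deficient HSV-1 line refers to HSV-1/TK⁻ ACVʳ.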
# HEL [3] = assay: Effective concentration required to reduce CMV davis strain virus plaque formation by 50% in HEL cell culture; type: functional, cell-based, Cytomegalovirus; details: Homo sapiens
# How it was run: (§2)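 Plaque-reduction assay in confluent HEL cell cultures. After 1 h adsorption of a 20 PFU virus input, residual virus was removed and cells were incubated with graded compound concentrations. Plaques were scored once cytopathicity was complete in untreated infected controls. […] The TK-deficient VZV line refers to strain YS/R.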
# HEL [4] = assay: Effective concentration required to reduce […] (thymidine kinase deficient) VZV strain YS/R virus plaque formation by 50% in HEL cell culture; type: functional, cell-based, Human alphaherpesvirus 3; details: Homo sapiens
# E6SM [5] = assay: Minimum cytotoxic concentration that caused a microscopically detectable alteration of cell morphology in E6SM Cell Culture; type: functional; details: Homo sapiens
# E6SM [6] = assay: Effective concentration required to reduce HSV-2 strain G virus plaque formation by 50% in E6SM Cell Culture; type: functional, cell-based; details: Homo sapiens; how it was run: as §1
# E6SM [7] = assay: Effective concentration required to reduce HSV-1 strain KOS ACV virus plaque formation by 50% in E6SM Cell Culture; type: functional, cell-based; details: Homo sapiens; how it was run: as §1
# HEL [8] = assay: Effective concentration required to reduce […] (thymidine kinase deficient) VZV strain 07/1 virus plaque formation by 50% in HEL cell culture; type: functional, cell-based, Human alphaherpesvirus 3; details: Homo sapiens
# [9] = Cytotoxic concentration required to reduce HEL cell growth by 50%; type: cell-based; details: human, HEL cells
# E6SM [10] = assay: Effective concentration required to reduce vaccinia virus plaque formation by 50% in E6SM Cell Culture; type: functional, cell-based; details: Homo sapiens; how it was run: as §1
# HEL [11] = assay: Effective concentration required to reduce TK+ (thymidine kinase presence) VZV strain YS virus plaque formation by 50% in HEL cell culture; type: functional, cell-based, Human alphaherpesvirus 3; details: Homo sapiens
# HEL [12] = assay: Effective concentration required to reduce TK+ (thymidine kinase presence) VZV strain OKA virus plaque formation by 50% in HEL cell culture; type: functional, cell-based, Human alphaherpesvirus 3; details: Homo sapiens
# HEL [13] = assay: Effective concentration required to reduce CMV AD169 strain virus plaque formation by 50% in HEL cell culture; type: functional, cell-based, Cytomegalovirus; details: Homo sapiens; how it was run: as §2
# HEL [14] = assay: Effective concentration required to reduce […] (thymidine kinase deficient) VZV strain YS/R virus plaque formation by 50% in HEL cell culture; No complete inhibition; type: functional, cell-based, Human alphaherpesvirus 3; details: Homo sapiens; how it was run: as §2
Structure (SMILES),MCC [1],EC50 (E6SM [2]),EC50 (HEL [3]),EC50 (HEL [4]),MCC (E6SM [5]),EC50 (E6SM [6]),EC50 (E6SM [7]),EC50 (HEL [8]),CC50 [9],EC50 (E6SM [10]),EC50 (HEL [11]),EC50 (HEL [12]),EC50 (HEL [13]),EC50 (HEL [14])
CC(=O)OC[C@H]1S[C@@H](n2nc(C)c(=S)[nH]c2=O)C[C@@H]1OC(C)=O,> 40 µM,> 8 µg/mL,> 40 µM,> 40 µM,≥ 40 µg/mL,> 8 µg/mL,> 8 µg/mL,> 40 µM,> 40 µM,> 8 µg/mL,> 40 µM,> 40 µM,> 40 µM,
O=c1[nH]c(=O)n([C@H]2C[C@H](O)[C@@H](CO)O2)cc1/C=C/Br [BRIVUDINE],,0.01 µg/mL,> 400 µM,56 µM,> 400 µg/mL,80 µg/mL,16 µg/mL,29 µM,,> 400 µg/mL,0.003 µM,0.003 µM,> 150 µM,
Cc1nn([C@H]2C[C@H](O)[C@@H](CO)S2)c(=O)[nH]c1=S,> 40 µM,120 µg/mL,> 40 µM,> 40 µM,> 200 µg/mL,120 µg/mL,120 µg/mL,> 40 µM,> 40 µM,120 µg/mL,> 40 µM,> 40 µM,> 40 µM,
Nc1nc2c(ncn2COCCO)c(=O)[nH]1 [ACYCLOVIR],,0.07 µg/mL,> 400 µM,,> 400 µg/mL,0.07 µg/mL,48 µg/mL,,,0.38 µg/mL,,,> 200 µM,
Nc1nc2c(ncn2COC(CO)CO)c(=O)[nH]1 [GANCICLOVIR],> 150 µM,0.004 µg/mL,1.5 µM,,> 100 µg/mL,0.003 µg/mL,2.4 µg/mL,,> 150 µM,> 100 µg/mL,,,0.5 µM,
CCc1nn([C@H]2C[C@H](O)[C@@H](CO)S2)c(=O)nc1O,> 40 µM,120 µg/mL,> 40 µM,> 40 µM,> 200 µg/mL,> 200 µg/mL,> 200 µg/mL,> 40 µM,,> 200 µg/mL,> 40 µM,> 40 µM,> 40 µM,
Cc1nn([C@H]2C[C@H](O)[C@@H](CO)S2)c(=O)nc1N,> 40 µM,24 µg/mL,> 40 µM,> 40 µM,> 200 µg/mL,24 µg/mL,120 µg/mL,> 40 µM,> 40 µM,24 µg/mL,> 40 µM,> 40 µM,> 40 µM,
Cc1nn([C@H]2C[C@H](O)[C@@H](CO)S2)c(=O)nc1O,> 200 µM,1.3 µg/mL,> 200 µM,,> 200 µg/mL,3.2 µg/mL,18 µg/mL,14 µM,166 µM,2.2 µg/mL,4.1 µM,2.5 µM,> 200 µM,≥ 5 µM
CCCc1nn([C@H]2C[C@H](O)[C@@H](CO)S2)c(=O)[nH]c1=O,> 40 µM,> 200 µg/mL,> 40 µM,> 40 µM,> 200 µg/mL,> 200 µg/mL,120 µg/mL,> 40 µM,> 40 µM,> 200 µg/mL,> 40 µM,> 40 µM,> 40 µM,
